Data set [1] deals with Mus musculus. Description: Maximal electroshock seizures was determined for the inhibition of hind limb tonus in mouse by 1 hr after po dose. The conditions noted are these: Hindlimb. Type of data set: functional. A digest of the protocol: (§1)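 Oral dosing, with seizures assessed 1 h later. The endpoint is inhibition of hind limb tonus, expressed as ED50 in mg/kg po.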
On the technique in general: In the maximal electroshock model the usual endpoint is tonic extension of the hind limbs.

The subject of data set [2] is Mus musculus. The experiment in a line: Maximal metrazole seizures was determined for the inhibition of hind limb tonus in mouse 1 hr after po dosing. Type of data set: functional. Particulars: Hindlimb. A digest of the protocol:
as §1

Data set [3] is described as follows: Tested for the neurotoxicity in mouse rotarod test was reported 1 hr after po dosing. Particulars: in vivo. Type of data set: toxicity, organism-based. A digest of the protocol:
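Trained mice were placed on a rotating rod 1 h after oral dosing. TD50 (mg/kg) is the dose at which 50% of animals fall off the rod, reported with its range.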
A general note: In the rotarod test animals must keep their balance on a rotating rod.

For data set [4], the system named is Rattus norvegicus. Description: Maximal electroshock seizures determined for the inhibition of hind limb tonus in rat 1 hr after po dosing. Particulars: Hindlimb. Type of data set: functional. In outline: as §1
Data set [5] can be described thus: Tested for the neurotoxicity in mouse rotarod test was reported 2 hr after po dosing. The conditions noted are these: in vivo. Type of data set: toxicity, organism-based.

Broadly, the ED50 is the dose at which the effect has come halfway, by size or by number of responders. A low value points to an effect at a small dose. The term TD50 denotes the 50% point of the dose-response relation for the toxic effect studied. High values mean lower toxicity, low ones greater toxicity.

Take `C/N=C(\N)Nc1nnc(-c2ccccc2C(F)(F)F)s1`: the ED50 in data set [1] was 49 mg/kg; in data set [2], 44 mg/kg. For the same molecule, the TD50 at 1 h in data set [3] is > 400 mg/kg.

For the molecule `CN(C1=NCCN1)c1nnc(-c2ccccc2C(F)(F)F)s1`, the ED50 in data set [1] and in data set [2] was > 100 mg/kg each time.

Consider `N=C(N)Nc1nnc(-c2ccccc2C(F)(F)F)s1`, for which the ED50 is 27 mg/kg in data set [1], 45 mg/kg in data set [2] and 22 mg/kg in data set [4]. Besides, the TD50 at 1 h in data set [3] amounted to 384 mg/kg.

For the molecule `N=C(NCc1ccccc1)Nc1nnc(-c2ccccc2C(F)(F)F)s1`, the ED50 in data set [1] and in data set [2] was > 100 mg/kg each time.

Consider `NC(=O)N1c2ccccc2C=Cc2ccccc21` [CARBAMAZEPINE], for which the ED50 in data set [1] amounted to 20 mg/kg; in data set [2], 11 mg/kg; in data set [4], 4 mg/kg.

Turning to `CN(N)c1nnc(-c2ccc(-c3ccccc3)cc2)s1`, the values for the ED50 in data set [1], in data set [2] and in data set [4] were 18 mg/kg, 27 mg/kg and 16 mg/kg, respectively. The TD50 at 2 h in data set [5] was > 1000 mg/kg.

In the case of `O=C1NC(=O)C(c2ccccc2)(c2ccccc2)N1` [PHENYTOIN], the figures for the ED50 in data set [1], in data set [2] and in data set [4] were 8 mg/kg, 8 mg/kg and 14 mg/kg, respectively.

As to `CCCC/N=C(\N)Nc1nnc(-c2ccccc2C(F)(F)F)s1`, the median effective dose (ED50) in data set [1] worked out at 142 mg/kg; in data set [2], 225 mg/kg.

In the case of `CN(C)CCC/N=C(\N)Nc1nnc(-c2ccccc2C(F)(F)F)s1`, the ED50 in data set [1] and in data set [2] was > 100 mg/kg throughout.

`FC(F)(F)c1ccccc1-c1nnc(NC2=NCCN2)s1`: the ED50 in data set [1] and in data set [2] was > 100 mg/kg throughout.

As to `CCC1(c2ccccc2)C(=O)NC(=O)NC1=O` [PHENOBARBITAL], the ED50 amounted to 12 mg/kg in data set [1], 4 mg/kg in data set [2] and 9 mg/kg in data set [4].

Turning to `COCCC/N=C(\N)Nc1nnc(-c2ccccc2C(F)(F)F)s1`, the ED50 is > 100 mg/kg in data set [1] and 78 mg/kg in data set [2].
